Reference: article PMC2916634 (Biochemistry, 2010)
Each block holds one molecule with its values, some of them ahead of it. Ends that are not written are not given here. Me3 = Me3: trimethyl-lysine (trimethylated lysine)

B3: CYP33 RRM domain (T3-K83), wild type (domain or fragment, human, UniProt Q9UNP9 3-83, looked up)
chain: TTKRVLYVGGLAEEVDDKVLHAAFIPFGDITDIQIPLDYETEKHRGFAFVEFELAEDAAAAIDNMNESELFGRTIRVNLAK
B11: MLL PHD3 (third PHD finger of MLL), wild type (domain or fragment, human, UniProt Q03164 1564-1628, looked up)
chain: AKGNFCPLCDKCYDDDDYESKMMQCGKCDRWVHSKCENLSDEMYEILSNLPESVAYTCVNCTERH

Experiments:
C-MYC = test: Q-RT-PCR of C-MYC expression in HEK293T cells; assay type: cell-based; settings: 48 h after transfection, normalized to β2M, vs empty vector
How it was run: (§1)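 HEK293T cells transfected with Lipofectamine 2000 using pCEP4 empty vector, FLAG-tagged wild-type CYP33 or PPIase-dead CYP33 (R191A/F196A). At 48 h, RNA extracted with Trizol and reverse-transcribed. qPCR run in triplicate. cDNA levels normalized to β2M by the comparative Ct method.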

HOXA9 = test: Q-RT-PCR of HOXA9 expression in HEK293T cells; assay type: cell-based; settings: 48 h after transfection, normalized to β2M, vs empty vector
How it was run: as §1

CDKN1B = test: Q-RT-PCR of CDKN1B expression in HEK293T cells; assay type: cell-based; settings: 48 h after transfection, normalized to β2M, vs empty vector
How it was run: as §1

HOXC8 = test: Q-RT-PCR of HOXC8 expression in HEK293T cells; assay type: cell-based; settings: 48 h after transfection, normalized to β2M, vs empty vector
How it was run: as §1

HOXC8 promoter = test: Chromatin immunoprecipitation at HOXC8 promoter in HEK293T cells; assay type: cell-based; settings: ChIP, 48 h after transfection, CYP33 overexpression vs empty vector
How it was run: (§2)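 HEK293T cells transfected with empty vector or pCEP4-CYP33 by lipofectamine, then formalin-fixed at 48 h. Chromatin immunoprecipitated with anti-histone H3, anti-H3K4me3, anti-acetyl-H3 (K9/K14) or IgG control antibodies. Recovered DNA quantified by qPCR at MLL target gene promoters. Fold occupancy normalized to input DNA.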

CDKN1B promoter = test: Chromatin immunoprecipitation at CDKN1B promoter in HEK293T cells; assay type: cell-based; settings: ChIP, 48 h after transfection, CYP33 overexpression vs empty vector
How it was run: as §2

[1] = 15N−1H HSQC structural integrity of mutants; assay type: physicochemical; settings: 15N−1H HSQC of mutant vs wild type, 30 °C, pH 6.9
[2] = molecular target: B11; test: ITC
[3] = molecular target: PHD3−CYP33 RRM complex (PHD3 saturated with CYP33 RRM) (human, UniProt Q03164 1564-1628; Q9UNP9 3-83); test: ITC
MLL PHD3 V1617A mutant = MLL PHD3 V1617A mutant (human, UniProt Q03164 1564-1628, V1617A); test: ITC
PHD3 = settings: yeast two-hybrid assay, co-immunoprecipitation, and GST pull-down; cited from earlier work
W1594A PHD3 = W1594A PHD3 (Homo sapiens, UniProt Q03164, W1594A); test: ITC binding to PHD3 W1594A mutant
[4] = molecular target: PHD3 (MLL PHD3, wild-type) (Homo sapiens, UniProt Q03164); test: ITC binding of H3K4me3 peptide or CYP33 RRM; settings: CYP33 RRM Ala mutant to wild-type PHD3
[5] = molecular target: B3; test: ITC

Molecule: CYP33 mutant (R191A/F196A)
C-MYC expression (C-MYC): no longer downregulated
HOXA9 expression (HOXA9): no longer downregulated
CDKN1B expression (CDKN1B): no longer downregulated
HOXC8 expression (HOXC8): no longer downregulated

Molecule: CYP33: Human nuclear Cyclophilin33, full-length; FLAG-tagged wild-type expressed from pCEP4 plasmid in HEK293T cells
C-MYC expression (C-MYC): markedly downregulated
H3K4me3 mark (HOXC8 promoter): reduced
histone H3 density (HOXC8 promoter): increase
H3K4me3 mark (CDKN1B promoter): reduced
H3 acetylation level (K9 and K14) (CDKN1B promoter): reduced
histone H3 density (CDKN1B promoter): increase
HOXA9 expression (HOXA9): markedly downregulated
CDKN1B expression (CDKN1B): markedly downregulated
HOXC8 expression (HOXC8): markedly downregulated

B1: V1617A: MLL PHD3 with V1617 mutated to alanine (protein)
chain: AKGNFCPLCDKCYDDDDYESKMMQCGKCDRWVHSKCENLSDEMYEILSNLPESAAYTCVNCTERH
modifications: left off: GST, end not stated, cleaved
effect of mutation on structure [1]: does not affect the structural stability of PHD3

B2: Y1619A: MLL PHD3 with Y1619 mutated to alanine (protein)
chain: AKGNFCPLCDKCYDDDDYESKMMQCGKCDRWVHSKCENLSDEMYEILSNLPESVAATCVNCTERH
modifications: left off: GST, end not stated, cleaved
effect of mutation on structure [1]: disruption of the overall fold

stoichiometry N [2]: 1
fold increase in Kd against PHD3 alone [3]: ~5.7 fold
Molecule: ARTK(Me3)QTARKSTGGKAY (not fully specified) [Histone H3 peptide (residues 1-15) trimethylated at K4]

Molecule: B3
fold decrease in affinity against wild-type PHD3 (MLL PHD3 V1617A mutant): ~6.2 fold

Kd (W1594A PHD3; 25 °C, pH 7.2, CYP33 RRM to W1594A PHD3): 19.6 µM
fold weaker Kd vs wild-type PHD3 (W1594A PHD3; CYP33 RRM to W1594A PHD3): ~1.3 fold
B4: CYP33 RRM: RRM domain of CYP33 spanning residues T3−K83 (protein)
chain: TTKRVLYVGGLAEEVDDKVLHAAFIPFGDITDIQIPLDYETEKHRGFAFVEFELAEDAAAAIDNMNESELFGRTIRVNLAK
modifications: left off: GST, end not stated, cleaved
interaction with PHD3 (PHD3): interacts

B5: R47A (protein)
chain: TTKRVLYVGGLAEEVDDKVLHAAFIPFGDITDIQIPLDYETEKHAGFAFVEFELAEDAAAAIDNMNESELFGRTIRVNLAK
modifications: left off: GST, end not stated, cleaved
interaction with PHD3 [4]: did not abrogate the interaction

B6: F49A (protein)
chain: TTKRVLYVGGLAEEVDDKVLHAAFIPFGDITDIQIPLDYETEKHRGAAFVEFELAEDAAAAIDNMNESELFGRTIRVNLAK
modifications: left off: GST, end not stated, cleaved
effect of mutation on structure [1]: without disrupting the structure

B7: L39A (protein)
chain: TTKRVLYVGGLAEEVDDKVLHAAFIPFGDITDIQIPADYETEKHRGFAFVEFELAEDAAAAIDNMNESELFGRTIRVNLAK
modifications: left off: GST, end not stated, cleaved
effect of mutation on structure [1]: without disrupting the structure

B8: K45A (protein)
chain: TTKRVLYVGGLAEEVDDKVLHAAFIPFGDITDIQIPLDYETEAHRGFAFVEFELAEDAAAAIDNMNESELFGRTIRVNLAK
modifications: left off: GST, end not stated, cleaved
interaction with PHD3 [4]: did not abrogate the interaction

fold decrease in affinity against wild-type CYP33 RRM [2]: ~4.3 fold
B9: CYP33 RRM L39A mutant (domain or fragment, human, UniProt Q9UNP9 3-83, looked up)
chain: TTKRVLYVGGLAEEVDDKVLHAAFIPFGDITDIQIPADYETEKHRGFAFVEFELAEDAAAAIDNMNESELFGRTIRVNLAK

fold decrease in affinity against wild-type CYP33 RRM [2]: ~14 fold
B10: CYP33 RRM F49A mutant (domain or fragment, human, UniProt Q9UNP9 3-83, looked up)
chain: TTKRVLYVGGLAEEVDDKVLHAAFIPFGDITDIQIPLDYETEKHRGAAFVEFELAEDAAAAIDNMNESELFGRTIRVNLAK

Molecule: B11
Kd [5]: 14.7 µM

Kd [5]: 19.6 µM
B12: MLL PHD3 W1594A mutant (domain or fragment, human, UniProt Q03164 1564-1628, looked up)
chain: AKGNFCPLCDKCYDDDDYESKMMQCGKCDRAVHSKCENLSDEMYEILSNLPESVAYTCVNCTERH

binding result [5]: binds
B13: MLL PHD3 Y1619A mutant (domain or fragment, human, UniProt Q03164 1564-1628, looked up)
chain: AKGNFCPLCDKCYDDDDYESKMMQCGKCDRWVHSKCENLSDEMYEILSNLPESVAATCVNCTERH
